# Reference: ChEMBL document CHEMBL4689842, “EUbOPEN Chemogenomics Library wave 1” (2021)
# Values joined by “and” are separate entries in the source; they are usually repeats but may differ in a detail not shown here. Equal values may be shown once.
# System: Fibroblast
# Test: Multiplex assay against human fibroblast
# Format: toxicity, cell-based
# Summary of the method: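 Compound was added to live cells that had been stained at seeding with Hoechst33342, BioTracker Green Microtubule Cytoskeleton Dye, MitoTracker Red and Annexin V Alexa Fluor 680, and imaging followed on a CQ1 microscope at 37°C and 5% CO2. CellPathfinder machine-learning gating divided cells into Hoechst high-intensity objects or normal cells, normal cells into healthy, pyknosed or fragmented nuclei, and pyknosed cells into mitotic or apoptotic. Tubulin, mitochondrial-mass and membrane-permeability phenotypes are per cents of healthy-nucleus cells.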
# [1] = 12 h, 1 µM, compound concentration 1 uM, replicate 1
# [2] = 12 h, 1 µM, compound concentration 1 uM, replicate 2
# [3] = 12 h, 10 µM, compound concentration 10 uM, replicate 1
# [4] = 12 h, 10 µM, compound concentration 10 uM, replicate 2
# [5] = 24 h, 1 µM, compound concentration 1 uM, replicate 1
# [6] = 24 h, 1 µM, compound concentration 1 uM, replicate 2
# [7] = 24 h, 10 µM, compound concentration 10 uM, replicate 1
# [8] = 24 h, 10 µM, compound concentration 10 uM, replicate 2
# [9] = 48 h, 1 µM, compound concentration 1 uM, replicate 1
# [10] = 48 h, 1 µM, compound concentration 1 uM, replicate 2
# [11] = 48 h, 10 µM, compound concentration 10 uM, replicate 1
# [12] = 48 h, 10 µM, compound concentration 10 uM, replicate 2
compound,measurement,setting,value
CC(C)(O)CNc1ncc(-c2ccnc(Nc3ccnc(Cl)c3)n2)c(CC2CC2)n1,Population Apoptotic (%),[1],59%
same,Population Fragmented Nuclei (%),[1],27%
same,Population Healthy Nuclei (%),[1],46%
same,Population Hoechst High Intensity Objects (%),[1],14%
same,Population Membrane Permeable-Phenotype (%),[1],35%
same,Population Mitochondria Different-Phenotype (%),[1],6%
same,Population Mitotic Cells (%),[1],40%
same,Population Normal (%),[1],85%
same,Population Pyknosed Nuclei (%),[1],25%
same,Population Tubulin-Different-Phenotype (%),[1],54%
same,Total Cell Count,[1],121
same,Population Apoptotic (%),[2],9%
same,Population Fragmented Nuclei (%),[2],9%
same,Population Healthy Nuclei (%),[2],78%
same,Population Hoechst High Intensity Objects (%),[2],5%
same,Population Membrane Permeable-Phenotype (%),[2],5%
same,Population Mitochondria Different-Phenotype (%),[2],17%
same,Population Mitotic Cells (%),[2],90%
same,Population Normal (%),[2],94%
same,Population Pyknosed Nuclei (%),[2],12%
same,Population Tubulin-Different-Phenotype (%),[2],14%
same,Total Cell Count,[2],97
same,Population Apoptotic (%),[3],58%
same,Population Fragmented Nuclei (%),[3],32%
same,Population Healthy Nuclei (%),[3],24%
same,Population Hoechst High Intensity Objects (%),[3],7%
same,Population Membrane Permeable-Phenotype (%),[3],18%
same,Population Mitochondria Different-Phenotype (%),[3],45%
same,Population Mitotic Cells (%),[3],41%
same,Population Normal (%),[3],92%
same,Population Pyknosed Nuclei (%),[3],43%
same,Population Tubulin-Different-Phenotype (%),[3],90%
same,Total Cell Count,[3],97
same,Population Apoptotic (%),[4],15%
same,Population Fragmented Nuclei (%),[4],10%
same,Population Healthy Nuclei (%),[4],64%
same,Population Membrane Permeable-Phenotype (%),[4],28%
same,Population Mitochondria Different-Phenotype (%),[4],96%
same,Population Mitotic Cells (%),[4],84%
same,Population Pyknosed Nuclei (%),[4],26%
same,Population Tubulin-Different-Phenotype (%),[4],100%
same,Total Cell Count,[4],93
same,Population Apoptotic (%),[5],53%
same,Population Fragmented Nuclei (%),[5],35%
same,Population Healthy Nuclei (%),[5],51%
same,Population Hoechst High Intensity Objects (%),[5],10%
same,Population Membrane Permeable-Phenotype (%),[5],31%
same,Population Mitochondria Different-Phenotype (%),[5],0%
same,Population Mitotic Cells (%),[5],46%
same,Population Normal (%),[5],90%
same,Population Pyknosed Nuclei (%),[5],12%
same,Population Tubulin-Different-Phenotype (%),[5],53%
same,Total Cell Count,[5],130
same,Population Apoptotic (%),[6],20%
same,Population Fragmented Nuclei (%),[6],11%
same,Population Healthy Nuclei (%),[6],74%
same,Population Hoechst High Intensity Objects (%),[6],4%
same,Population Membrane Permeable-Phenotype (%),[6],10%
same,Population Mitochondria Different-Phenotype (%),[6],20%
same,Population Mitotic Cells (%),[6],80%
same,Population Normal (%),[6],95%
same,Population Pyknosed Nuclei (%),[6],15%
same,Population Tubulin-Different-Phenotype (%),[6],16%
same,Total Cell Count,[6],136
same,Population Apoptotic (%),[7],63%
same,Population Fragmented Nuclei (%),[7],20%
same,Population Healthy Nuclei (%),[7],32%
same,Population Hoechst High Intensity Objects (%),[7],8%
same,Population Membrane Permeable-Phenotype (%),[7],28%
same,Population Mitochondria Different-Phenotype (%),[7],60%
same,Population Mitotic Cells (%),[7],36%
same,Population Normal (%),[7],91%
same,Population Pyknosed Nuclei (%),[7],47%
same,Population Tubulin-Different-Phenotype (%),[7],89%
same,Total Cell Count,[7],95
same,Population Apoptotic (%),[8],47%
same,Population Fragmented Nuclei (%),[8],14%
same,Population Healthy Nuclei (%),[8],40%
same,Population Hoechst High Intensity Objects (%),[8],14%
same,Population Membrane Permeable-Phenotype (%),[8],47%
same,Population Mitochondria Different-Phenotype (%),[8],89%
same,Population Mitotic Cells (%),[8],52%
same,Population Normal (%),[8],85%
same,Population Pyknosed Nuclei (%),[8],44%
same,Population Tubulin-Different-Phenotype (%),[8],100%
same,Total Cell Count,[8],105
same,Population Apoptotic (%),[9],100%
same,Population Fragmented Nuclei (%),[9],51%
same,Population Healthy Nuclei (%),[9],46%
same,Population Hoechst High Intensity Objects (%),[9],18%
same,Population Membrane Permeable-Phenotype (%),[9],27%
same,Population Mitochondria Different-Phenotype (%),[9],3%
same,Population Mitotic Cells (%),[9],0%
same,Population Normal (%),[9],81%
same,Population Tubulin-Different-Phenotype (%),[9],24%
same,Total Cell Count,[9],143
same,Population Apoptotic (%),[10],50%
same,Population Fragmented Nuclei (%),[10],18%
same,Population Healthy Nuclei (%),[10],78%
same,Population Hoechst High Intensity Objects (%),[10],10%
same,Population Membrane Permeable-Phenotype (%),[10],22%
same,Population Mitochondria Different-Phenotype (%),[10],1%
same,Population Mitotic Cells (%),[10],50%
same,Population Normal (%),[10],89%
same,Population Pyknosed Nuclei (%),[10],2%
same,Population Tubulin-Different-Phenotype (%),[10],40%
same,Total Cell Count,[10],84
same,Population Apoptotic (%),[11],54%
same,Population Fragmented Nuclei (%),[11],49%
same,Population Healthy Nuclei (%),[11],29%
same,Population Hoechst High Intensity Objects (%),[11],15%
same,Population Membrane Permeable-Phenotype (%),[11],12%
same,Population Mitochondria Different-Phenotype (%),[11],41%
same,Population Mitotic Cells (%),[11],45%
same,Population Normal (%),[11],84%
same,Population Pyknosed Nuclei (%),[11],21%
same,Population Tubulin-Different-Phenotype (%),[11],93%
same,Total Cell Count,[11],123
same,Population Apoptotic (%),[12],29%
same,Population Fragmented Nuclei (%),[12],23%
same,Population Healthy Nuclei (%),[12],58%
same,Population Hoechst High Intensity Objects (%),[12],9%
same,Population Membrane Permeable-Phenotype (%),[12],7%
same,Population Mitochondria Different-Phenotype (%),[12],51%
same,Population Mitotic Cells (%),[12],70%
same,Population Normal (%),[12],90%
same,Population Pyknosed Nuclei (%),[12],17%
same,Population Tubulin-Different-Phenotype (%),[12],96%
same,Total Cell Count,[12],106
CN1C(=O)c2sccc2N(C)c2nc(Nc3ccc(S(N)(=O)=O)cc3)ncc21,Population Apoptotic (%),[3],73% and 80%
same,Population Fragmented Nuclei (%),[3],30% and 28%
same,Population Healthy Nuclei (%),[3],50% and 56%
same,Population Hoechst High Intensity Objects (%),[3],9% and 15%
same,Population Membrane Permeable-Phenotype (%),[3],7% and 4%
same,Population Mitochondria Different-Phenotype (%),[3],7%
same,Population Mitotic Cells (%),[3],26% and 20%
same,Population Normal (%),[3],90% and 84%
same,Population Pyknosed Nuclei (%),[3],18% and 14%
same,Population Tubulin-Different-Phenotype (%),[3],3% and 7%
same,Total Cell Count,[3],224 and 198
same,Population Fragmented Nuclei (%),[4],52%
same,Population Healthy Nuclei (%),[4],36% and 33%
same,Population Hoechst High Intensity Objects (%),[4],32% and 34%
same,Population Membrane Permeable-Phenotype (%),[4],13% and 8%
same,Population Mitochondria Different-Phenotype (%),[4],13% and 0%
same,Population Mitotic Cells (%),[4],42% and 100%
same,Population Normal (%),[4],67% and 65%
same,Population Pyknosed Nuclei (%),[4],11% and 13%
same,Population Tubulin-Different-Phenotype (%),[4],4% and 0%
same,Total Cell Count,[4],91 and 55
same,Population Apoptotic (%),[7],55% and 72%
same,Population Fragmented Nuclei (%),[7],23% and 27%
same,Population Healthy Nuclei (%),[7],60% and 52%
same,Population Hoechst High Intensity Objects (%),[7],14% and 16%
same,Population Membrane Permeable-Phenotype (%),[7],8%
same,Population Mitochondria Different-Phenotype (%),[7],2%
same,Population Mitotic Cells (%),[7],44% and 27%
same,Population Normal (%),[7],85% and 83%
same,Population Pyknosed Nuclei (%),[7],15% and 20%
same,Population Tubulin-Different-Phenotype (%),[7],5% and 3%
same,Total Cell Count,[7],219 and 217
same,Population Apoptotic (%),[8],45% and 50%
same,Population Fragmented Nuclei (%),[8],59% and 52%
same,Population Healthy Nuclei (%),[8],23% and 36%
same,Population Hoechst High Intensity Objects (%),[8],33% and 37%
same,Population Membrane Permeable-Phenotype (%),[8],0%
same,Population Mitochondria Different-Phenotype (%),[8],6% and 0%
same,Population Mitotic Cells (%),[8],54% and 50%
same,Population Normal (%),[8],66% and 62%
same,Population Pyknosed Nuclei (%),[8],17% and 11%
same,Population Tubulin-Different-Phenotype (%),[8],6% and 15%
same,Total Cell Count,[8],96 and 58
